The record followed here is ChEMBL document CHEMBL5046274, “Identification and Optimization of Novel Small-Molecule Cas9 Inhibitors by Cell-Based High-Throughput Screening” (J Med Chem, 2022).

Assay [1] relates to Streptococcus pyogenes. As to the kind of experiment: Inhibition of Streptococcus pyogenes Cas9 at 500 microM by Cas9 cleavage assay. An outline of the steps:
(§1)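 Recombinant SpyCas9 (5 nM) preincubated with compound in DMSO (final 5% v/v) for 15 min at 37 °C in PBS + 10 mM MgCl2 + 0.02% Triton X-100. Then 6 nM preformed crRNA/tracrRNA gRNA for 5 min, then 1 nM PCR-amplified target DNA for 30 min. Quenched with proteinase K, run on a 1% agarose gel, bands quantified by densitometry. Run in triplicate; IC50 from a four-parameter logistic fit.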

Assay [2] is described as follows: Inhibition of Streptococcus pyogenes Cas9 by Cas9 cleavage assay. The method in brief: as §1
Assay [3] has as its system Streptococcus pyogenes. Kind of assay: Inhibition of Streptococcus pyogenes Cas9 assessed as inhibition of Csp9:gRNA complex formation at 200 to 500 uM. As to conditions: dose 200-500 µM.
Assay [4] deals with Streptococcus pyogenes. As to the kind of experiment: Inhibition of Streptococcus pyogenes Cas9 at 200 microM by Cas9 cleavage assay. An outline of the steps: as §1
Assay [5] relates to Streptococcus pyogenes. Kind of assay: Binding affinity to Streptococcus pyogenes Cas9 by 1D 1H-NMR-WaterLOGSY spectrum analysis. The method in brief:
(§2)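 NMR ligand-binding on apo-SpyCas9 with standard pulse sequences. For WaterLOGSY, bound ligands give signals of opposite (negative) phase to non-binders. Alanine is added to the cocktail at the ligand concentration as a phasing reference.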

For assay [6], the system named is Streptococcus pyogenes. As to the kind of experiment: Binding affinity to Streptococcus pyogenes Cas9 by 1H-19F-(CPMG)-NMR analysis. An outline of the steps:
as §2

The subject of assay [7] is Streptococcus pyogenes. Kind of assay: Inhibition of Streptococcus pyogenes Cas9 assessed as inhibition of Csp9:gRNA complex formation.
Assay [8] concerns Streptococcus pyogenes. As to the kind of experiment: Inhibition of Streptococcus pyogenes Cas9 assessed as inhibition of Csp9:gRNA complex formation at 200 uM by EMSA assay. An outline of the steps:
(§3)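 EMSA in PBS + 10 mM MgCl2 + 0.02% Triton X-100. Compound incubated with 200 nM apo-SpyCas9 for 5 min at 37 °C, then 200 nM Atto550-labelled crRNA/tracrRNA gRNA added for 15 min. Complexes resolved on a 6% TBE gel and visualised by fluorescence.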

Assay [9] deals with Streptococcus pyogenes. Kind of assay: Inhibition of Streptococcus pyogenes apo-Cas9 assessed as inhibition of Csp9:gRNA complex formation at 10 to 200 uM by EMSA assay. As to conditions: dose 10-200 µM. An outline of the steps:
as §3
A general note: A gel shift assay detects complexes by their altered migration in electrophoresis.

Activity calls are given as the source filed them. The rule behind the calls is not given here.

As to `Cc1cc(NS(=O)(=O)c2cc(-c3nc(C)c(C(=O)N4CCC(C)CC4)s3)n(C)c2C)no1`, the result in [1] was Active. Moreover, in [2], the IC50 – broadly, the concentration that inhibits the measured activity by half – is 246 µM. In addition, the inhibition result in assay [3] was “Active”.

As to `Cc1cc(NS(=O)(=O)c2cccc(-c3ccccc3)c2)no1`, in assay [2], the IC50 came out at 129 µM. For `Oc1c(C(c2ccccn2)N2CCC(Cc3ccccc3)CC2)cc(Cl)c2cccnc12` (configuration not stated), the outcome in assay [1] was Active. On to `Cc1cc(NS(=O)(=O)c2cccc(-c3ccc(Cl)c(Cl)c3)c2)no1`, for which, in [2], it took 14 µM to reach half-maximal inhibition (IC50). Regarding `Cc1cc(NS(=O)(=O)c2ccc(-c3ccccc3)cc2)no1`, the IC50 in assay [2] was 189 µM. Consider `Cc1ccnc(NS(=O)(=O)c2cc(-c3nc(C)c(C(=O)N4CCC(C)CC4)s3)n(C)c2C)c1`, for which the result in assay [4] was inactive. In assay [2], `Cc1cc(NS(=O)(=O)c2cc(-c3ccc(Cl)c(Cl)c3)cc(C(F)(F)F)c2)no1` displayed an IC50 of 7.02 µM. The outcome in assay [5] and in assay [6] was Active. Besides, the inhibition entry in [7], in assay [8] and in assay [9] was “Active” each time. In assay [2], `Cc1cc(NS(=O)(=O)c2ccc(-c3cccc(C(=O)N4CCC(C)CC4)c3)cc2)no1` displayed an IC50 of 223 µM. The same measure, in the same setting: under `CC1CCN(C(=O)c2cccc(-c3ccccc3)c2)CC1` stands 28 µM. `CC1CCN(C(=O)c2cccc(-c3ccc(C(F)(F)F)cc3)c2)CC1` displayed an IC50 in [2] of 28 µM.
